# According to ChEMBL document CHEMBL4145527, “Targeting polyamine transport in Trypanosoma cruzi” (Eur J Med Chem, 2018):
# Activity calls are given as the source filed them. No cut-off for these calls is given here.
# Legend:
# [1] = biological target: T1, Putative amino acid permease/transporter (Trypanosoma cruzi, UniProt D5FGE8); test: Inhibition of Trypanosoma cruzi Y epimastigotes PAT assessed as reduction in [3H]--spermidine uptake after 10 mins by liquid scintillation counting method
# T1 sequence (D5FGE8 whole entry): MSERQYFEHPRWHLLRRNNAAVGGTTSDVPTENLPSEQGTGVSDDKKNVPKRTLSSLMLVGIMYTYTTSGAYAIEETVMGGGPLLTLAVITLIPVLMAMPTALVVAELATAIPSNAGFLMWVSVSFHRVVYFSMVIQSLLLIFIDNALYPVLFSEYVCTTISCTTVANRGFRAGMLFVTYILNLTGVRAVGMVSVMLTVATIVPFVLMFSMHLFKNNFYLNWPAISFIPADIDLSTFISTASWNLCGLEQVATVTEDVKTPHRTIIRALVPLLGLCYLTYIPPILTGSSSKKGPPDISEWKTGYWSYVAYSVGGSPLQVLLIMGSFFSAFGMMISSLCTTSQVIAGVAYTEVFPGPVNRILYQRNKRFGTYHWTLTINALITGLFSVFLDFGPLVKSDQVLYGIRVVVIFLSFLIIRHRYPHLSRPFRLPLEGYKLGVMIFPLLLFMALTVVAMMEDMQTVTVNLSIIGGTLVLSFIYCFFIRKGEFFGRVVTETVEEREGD
# In short: (§1)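 Y-strain epimastigotes from BHT culture were washed twice in PBS. 10^7 cells in PBS-2% glucose were given [3H]-putrescine (5 µM) or [3H]-spermidine (15 µM), 0.4 µCi, with inhibitor at 0–30 µM, later narrowed. Incubation was 10 min at 28 °C or 37 °C, stopped with ice-cold buffer and washed; pellets went to scintillation counting. Nonspecific uptake was taken with a 100-fold molar excess of substrate. IC50 was fit by nonlinear regression.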
# [2] = biological target: T2, Putative amino acid permease/transporter (Trypanosoma cruzi) (UniProt D5FGE8); test: Inhibition of Trypanosoma cruzi Y epimastigotes PAT assessed as reduction in [3H]--spermidine uptake up to 30 uM after 10 mins by liquid scintillation counting method; in short: as §1
# T2 sequence (whole entry): T1 sequence (D5FGE8 whole entry)
# [3] = biological target: T2, Putative amino acid permease/transporter (Trypanosoma cruzi); test: Inhibition of Trypanosoma cruzi Y epimastigotes PAT assessed as reduction in [3H]-putrescine uptake up to 30 uM after 10 mins by liquid scintillation counting method; in short: as §1
# [4] = biological target: T1, Putative amino acid permease/transporter; test: Inhibition of Trypanosoma cruzi Y epimastigotes PAT assessed as reduction in [3H]-putrescine uptake after 10 mins by liquid scintillation counting method; in short: as §1
# Leishmania amazonensis = test: Antiparasitic activity against Leishmania amazonensis MHOM/Br/75/Josefa promastigotes by light microscopic method; format: functional, organism-based
# Trypanosoma cruzi [5] = test: Trypanopcidal activity against Trypanosoma cruzi Y trypamastigotes infected in African green monkey Vero cells treated for 5 days by Neubauer chamber or MTS dye based assay; format: functional, organism-based; settings: 120 h
# In short: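 VERO cells infected with trypomastigotes were exposed to compound at 0–2.5 µM for five days. Trypomastigote burst was scored after six days of infection. IC50 was obtained by nonlinear regression of dose-response.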
# Vero = test: Cytotoxicity against African green monkey Vero cells assessed as reduction in cell viability after 24 hrs by crystal violet staining based assay; settings: Chlorocebus sabaeus
# In short: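 VERO cells (MEM, 10% heat-inactivated FCS, 37 °C, 5% CO2) were seeded at 10^4 cells/well and treated 24 h with compound at 0–50 µM; PBS served as negative control. Cells were fixed 15 min, stained with 0.5% crystal violet, and absorbance read at 570 nm. IC50 was from nonlinear regression.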
# Trypanosoma cruzi [6] = test: Potentiation of benznidazole-induced trypanopcidal activity against Trypanosoma cruzi Y epimastigotes at 20 uM after 72 hrs by Neubauer chamber or MTS dye based assay; format: functional
# In short: (§2)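 Epimastigotes were treated with 30 µM benznidazole alone or with 20 µM polyamine conjugate, for up to 96 h at 28 °C. Parasites were counted (Neubauer or MTS) at 24, 48, 72 and 96 h. Potentiation is the fold change in benznidazole potency with versus without the conjugate.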
# [7] = Selectivity index, ratio of IC50 for cytotoxicity against African green monkey Vero cells to IC50 for trypanopcidal activity against Trypanosoma cruzi Y trypamastigotes; format: toxicity, cell-based; settings: read-out: Ratio IC50
# Trypanosoma cruzi [8] = test: Ratio of IC50 for Trypanosoma cruzi Y epimastigotes to IC50 for Trypanosoma cruzi Y trypamastigotes; format: functional
# Trypanosoma cruzi [9] = test: Potentiation of benznidazole-induced trypanopcidal activity against Trypanosoma cruzi Y epimastigotes at 20 uM after 24 hrs by Neubauer chamber or MTS dye based assay; format: functional; in short: as §2
# HL-60 = test: Cytotoxicity against human HL60 cells; format: cell-based
# [10] = biological target: T1, Putative amino acid permease/transporter; test: Inhibition of Trypanosoma cruzi Y trypamastigotes PAT assessed as reduction in [3H]--spermidine uptake after 10 mins by liquid scintillation counting method
# In short: (§3)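 Trypomastigotes came from infected VERO cells. 10^7 washed parasites in PBS-2% glucose were given [3H]-putrescine or [3H]-spermidine (0.4 µCi) plus inhibitor for 10 min at 28 °C or 37 °C. The reaction was stopped with ice-cold PBS-glucose, washed and scintillation counted. Background was taken with a 100-fold molar substrate excess. IC50 came from logistic dose-response fit.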
# Trypanosoma cruzi [11] = test: Trypanopcidal activity against Trypanosoma cruzi Y epimastigotes after 48 hrs by Neubauer chamber or MTS dye based assay; format: functional, organism-based
# In short: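 Y-strain epimastigotes, 10^7 cells/well in BHT (pH 7, 10% FCS, hemin), were exposed to 0–100 µM compound at 28 °C for 48 h. Growth was counted in a Neubauer chamber or by MTS. IC50 is 50% viability relative to untreated control, by nonlinear regression; at least triplicate, three independent assays.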
# Trypanosoma cruzi [12] = test: Potentiation of benznidazole-induced trypanopcidal activity against Trypanosoma cruzi Y epimastigotes at 20 uM after 48 hrs by Neubauer chamber or MTS dye based assay; format: functional; in short: as §2
# [13] = biological target: T1, Putative amino acid permease/transporter; test: Inhibition of Trypanosoma cruzi Y trypamastigotes PAT assessed as reduction in [3H]-putrescine uptake after 10 mins by liquid scintillation counting method; in short: as §3
# Trypanosoma cruzi [14] = test: Potentiation of benznidazole-induced trypanopcidal activity against Trypanosoma cruzi Y epimastigotes at 20 uM after 96 hrs by Neubauer chamber or MTS dye based assay; format: functional; in short: as §2
# Trypanosoma cruzi [15] = test: Trypanopcidal activity against Trypanosoma cruzi Y trypamastigotes after 24 hrs by Neubauer chamber or MTS dye based assay; format: functional, organism-based
# In short: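 Culture-derived trypomastigotes, 10^6 cells/mL, were held at 37 °C for 24 h with compound at 0–2.5 µM. Motility was checked microscopically, and viability was counted by Neubauer chamber or MTS against untreated controls. IC50 was from logistic nonlinear regression.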
smiles,measurement,setting,value
NCCCCNCCCCNCc1c2ccccc2cc2ccccc12,IC50,[1],13.3 µM
same,inhibition,[2],Active
same,inhibition,[3],Active
same,IC50,[4],3.98 µM
CCCCCCCCCCCCCCCC(=O)NCCCCC(N)C(=O)NCCCNCCCCNCCCN (centres undefined),inhibition,[3],Active
same,IC50,[4],2.43 µM
NCCC(=O)CN,IC50,Leishmania amazonensis,144 µM
Cl.Cl.NCCCCNCc1c2ccccc2cc2ccccc12,IC50,Trypanosoma cruzi [5],0.52 µM
same,IC50,[1],8.78 µM
same,IC50,Vero,5.86 µM
same,fold change (FC),Trypanosoma cruzi [6],6.2
same,selectivity ratio,[7],12.7
same,Ratio IC50,Trypanosoma cruzi [8],37
same,fold change (FC),Trypanosoma cruzi [9],1.5
same,inhibition,[2],Active
same,IC50,HL-60,20 µM
same,IC50,[10],4.86 µM
same,IC50,Trypanosoma cruzi [11],17 µM
same,inhibition,[3],Active
same,IC50,[4],5.02 µM
same,fold change (FC),Trypanosoma cruzi [12],1.9
same,IC50,[13],4.94 µM
same,fold change (FC),Trypanosoma cruzi [14],11.2
same,IC50,Trypanosoma cruzi [15],0.46 µM
